Test results from publication PMC8851646 (ACS Omega, 2022).
pIC50: −log10 of the molar value. Like-named read-outs stand apart in the source and are kept apart here.

Assays:
[1] = test system: K. pneumoniae NB29017 co-cultured with T. pyriformis; assay: T. pyriformis/K. pneumoniae; type: cell-based, Klebsiella pneumoniae; details: for activity in the Tp/Kp assay: manual pilot screens and D1 analog set
[2] = test system: K. pneumoniae wbbM mutant (NB29018) co-cultured with T. pyriformis; assay: Tp/Kp co-culture assay with cell surface-defective wbbM mutant; type: cell-based, Klebsiella pneumoniae; details: Tp threshold 4625–18,500 Tp/mL
K. pneumoniae NB29017 = assay: Qualitative inhibition of mucoid appearance of colonies on solid LB agar; type: cell-based, Klebsiella pneumoniae; details: 4 fully mucoid, 0 nonmucoid, by eye
How it was run: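 Test compound dissolved in DMSO (12.8 mg/mL stock) and mixed into melted LB agar at 0–16 μg/mL final, then set in six-well plates. Mucoid wild-type NB29017 streaked for single colonies in each well. Plates incubated 18 h at 37 °C, then 2 h at 4 °C. Mucoid appearance scored by eye from 0 (none) to 4 (normal hypermucoid).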

Staphylococcus aureus = assay: Antibacterial MIC, Gram-positive control; type: cell-based; details: read-out: MIC Sa
Red blood cell hemolysis = type: cell-based, sheep; details: sheep, erythrocytes from defibrinated sheep blood, pH 7.5
[3] = Cytotoxicity in K562 cells; type: cell-based; details: human
[4] = read-out: IC50 Tp/Kp, Table 1, freshly dissolved powder, top concentration 20 μM

Compound	activity in the Tp/Kp assay [1]	activity in the Tp/Kp wbbM assay [2]	qualitative score on solid medium (K. pneumoniae NB29017; 1 μg/mL compound in agar)	qualitative score on solid medium (K. pneumoniae NB29017; 2 μg/mL compound in agar)	qualitative score on solid medium (K. pneumoniae NB29017; 4 μg/mL compound in agar)	qualitative score on solid medium (K. pneumoniae NB29017; 8 μg/mL compound in agar)	qualitative score on solid medium (K. pneumoniae NB29017; 16 μg/mL compound in agar)	pIC50 [1, 4]	IC50 ([1]; read-out: Tp/Kp IC50, Table 2, expressed as μg/mL for comparison to agar values) [µg/mL]	pIC50 ([1]; read-out: Tp/Kp IC50, archived powder, side by side on the same assay plate, Tp set at 25000)	pIC50 ([1]; read-out: Tp/Kp IC50, resynthesis batch, side by side on the same assay plate, Tp set at 25000)	MIC (Staphylococcus aureus) [µg/mL]	hemolysis at 1 h (Red blood cell hemolysis) [%]	pIC50 [3]
Cc1nnc(-c2ccccc2)nc1O [compound 34, Cc1nnc(nc1O)c2ccccc2]	active	retained activity												
Cc1nnc(SCC(=O)Nc2ccc(Br)cc2)nc1O [compound 35, Cc1nnc(nc1O)SCC(=O)Nc2ccc(Br)cc2]	active	retained activity												
CCOC(=O)c1ccc2nc(NC(=O)c3cccs3)sc2c1 [compound 64, CCOC(=O)c3ccc2N=C(NC(=O)C1=CC=CS1)Sc2c3]		retained potency	0	0	0	0	0	6.92	0.04	6.44	6.73	> 128	14.9	< 3.41
COc1ccc(Br)c(/C=N/NC(=O)COc2ccc(-c3ccccc3)cc2)c1 [compound 69, COc3ccc(Br)c(/C=N/NC(=O)COc1ccc(cc1)c2ccccc2)c3]			0	0	0	0	0	7.30				> 128	4.1	< 3.54
O=C(/C=C/c1ccccc1)Nc1ccc(C(=O)Nc2nccs2)cc1 [compound 70, O=C(/C=C/c1ccccc1)Nc2ccc(cc2)C(=O)NC3=NC=CS3]			3	1	0	0	0	5.96				> 128	17.6	< 3.44
CC12CC3(C)CC(C(=O)O)(C1)CC(C(=O)O)(C2)C3 [compound 73, CC12CC3(C)CC(C1)(CC(C2)(C3)C(O)=O)C(O)=O]			4	3	3	3	2	5.96				> 128	2.8	< 3.29
CCOc1ccc2nc(NC(=O)c3ccc4ncsc4c3)sc2c1 [compound 74, CCOc4ccc3N=C(NC(=O)c2ccc1N=CSc1c2)Sc3c4]			2	0	0	0	0	6.43				> 128	26.9	< 3.44
CCOc1cccc(C(=O)Nc2ccc(-c3nc4ccccc4[nH]3)cc2)c1 [compound 79, CCOc1cccc(c1)C(=O)Nc2ccc(cc2)C4Nc3ccccc3N=4]			2	2	2	2		5.88				> 128	40.6	3.47
CCCCNC(=O)NS(=O)(=O)c1cccs1 [compound 82, CCCCNC(=O)NS(=O)(=O)C1=CC=CS1]			4	4	3	3	2	5.59				> 128	7.4	< 3.31
